Measured values of several laboratories.
Each line is one published result; the experiments were not run side by side.
Target: Serine/threonine-protein kinase haspin (HASPIN, Homo sapiens, UniProt Q8TF76)
Residues used in one study (Q8TF76 1-798): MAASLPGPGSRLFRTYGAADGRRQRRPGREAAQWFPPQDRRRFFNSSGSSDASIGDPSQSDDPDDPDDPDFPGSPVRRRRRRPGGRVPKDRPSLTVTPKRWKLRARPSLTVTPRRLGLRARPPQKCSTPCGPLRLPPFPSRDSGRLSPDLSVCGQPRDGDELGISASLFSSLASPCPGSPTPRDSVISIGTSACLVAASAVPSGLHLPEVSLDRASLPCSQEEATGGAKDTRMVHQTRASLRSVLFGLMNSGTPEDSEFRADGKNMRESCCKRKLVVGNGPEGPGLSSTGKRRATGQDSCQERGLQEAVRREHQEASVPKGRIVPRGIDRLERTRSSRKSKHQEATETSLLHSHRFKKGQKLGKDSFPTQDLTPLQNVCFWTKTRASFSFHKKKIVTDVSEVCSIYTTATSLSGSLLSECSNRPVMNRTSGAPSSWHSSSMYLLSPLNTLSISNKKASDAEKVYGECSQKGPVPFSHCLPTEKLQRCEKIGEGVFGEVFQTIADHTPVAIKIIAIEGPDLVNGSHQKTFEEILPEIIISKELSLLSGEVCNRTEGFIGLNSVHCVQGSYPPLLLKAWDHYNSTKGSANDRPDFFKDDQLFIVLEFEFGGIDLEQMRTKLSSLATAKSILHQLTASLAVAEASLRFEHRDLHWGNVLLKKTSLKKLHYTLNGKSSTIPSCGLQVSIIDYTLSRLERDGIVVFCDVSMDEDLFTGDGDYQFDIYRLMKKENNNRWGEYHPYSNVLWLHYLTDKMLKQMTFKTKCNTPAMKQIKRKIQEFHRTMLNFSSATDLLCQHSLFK

CNCc1ccccc1-c1csc([C@@H](C)Nc2nc(C)nc3cc(OC)c(OC)cc23)c1
remaining binding (cell-free assay; competition with immobilised ligand; 1 µM): 98%

Cc1ccc(C(=O)Nc2ccc(CN3CCN(C)CC3)c(C(F)(F)F)c2)cc1C#Cc1cnc2cccnn12
remaining activity (enzyme activity; 23.5 nM): 86%

Cn1cnc(Br)c1C1=CN(c2ncnc3[nH]cnc23)CCS1
inhibition (enzyme activity; inhibitor; radiometric; 2 µM): 88.8%

COc1ccc2c(O[C@@H]3C[C@H]4C(=O)N[C@]5(C(=O)O)CC5/C=C\CCCCC[C@H](NC(=O)OC5CCCC5)C(=O)N4C3)cc(-c3csc(NC(=O)C(C)C)n3)nc2c1C (some centres unmarked)
remaining binding (cell-free assay; competition with immobilised ligand; 1 µM): 97%

O=C(Nc1cnn(-c2csc(C(=O)NC3COC3)c2)c1)Nc1ccccc1Cl
remaining activity (enzyme activity; inhibitor; 5 µM): 112%

CCCOc1ccc([C@H]2[C@H](C(=O)O)[C@@H](c3ccc4c(c3)OCO4)CN2CC(=O)Nc2c(CC)cccc2CC)cc1
remaining binding (cell-free assay; competition with immobilised ligand; 1 µM): 62%

CN1CCN(C(=O)c2ccc3cc(CCNc4ccnc5ccc(C#N)cc45)ccc3c2)CC1
inhibition (cell-free assay; competition with immobilised ligand; 2 µM): > 35%

Cc1ccc(Nc2nccc(N(C)c3ccc4c(C)n(C)nc4c3)n2)cc1S(N)(=O)=O
inhibition (enzyme activity; inhibitor; 10 µM): 8%

COc1cc(-c2cc(-c3ccc(N4CCNCC4)cc3)cnc2C)cc(OC)c1OC
inhibition (enzyme activity; inhibitor; 1 µM): 3%

Cc1cnc(NC2CCOCC2)nc1-n1cnc(C(=O)NC(CN)c2cc(F)cc(Cl)c2)c1 (centres unmarked)
remaining activity (enzyme activity; inhibitor; radiometric; 1 µM): 40%

CN1CC(Oc2cnc(C#N)cc2-c2ccn3nc(NC(=O)C4CC4)cc3c2)C1
inhibition (enzyme activity; inhibitor; 1 µM): 3%

O=C1Nc2ccc(Cl)cc2C1=Cc1cc(Cl)c(O)c(Cl)c1
remaining signal (cell-free assay; 0.5 µM): 8.65%

CCCOc1ccc(OC)c(F)c1C(=O)c1ccc(C(=O)N[C@@H]2CNC[C@H]2NC(=O)c2ccc3[nH]ncc3c2)cc1
remaining activity (enzyme activity; inhibitor; 10 µM): 22%

N#CCCc1ccc2c(c1)-c1[nH]c3ccc([N+](=O)[O-])cc3c1CC(=O)N2
remaining signal (cell-free assay; 0.5 µM): 110%

Cc1sc(C(=O)NC2COC2)cc1-n1cc(NC(=O)Nc2c(F)cccc2Cl)cn1
remaining activity (enzyme activity; inhibitor; 10 µM): 92.4%

O=C(O)c1ccc2c3c1cccc3c(=O)n1c3ccccc3nc21
remaining activity (enzyme activity; inhibitor; 0.5 µM): 90.9%

CCCCN(CCCC)C(=O)CN1C[C@@H](c2cc(OC)c3c(c2)OCO3)[C@H](C(=O)O)[C@H]1CC(C)(C)CCC
remaining binding (cell-free assay; competition with immobilised ligand; 1 µM): 100%

Cn1cncc1C1=CN(c2ncnc3[nH]cnc23)CCS1
inhibition (enzyme activity; inhibitor; radiometric; 2 µM): 88.4%

COCCOc1nc(-c2ccc(Cl)nc2)nc2c1CN(C(=O)c1ncn3ccccc13)CC2
remaining binding (cell-free assay; competition with immobilised ligand; 0.1 µM): 100%

CC(C)(C)c1nc2c(s1)c1nc(N)ncc1c1ccc(NS(=O)(=O)c3c(F)cccc3F)c(F)c12
remaining activity (enzyme activity; inhibitor; radiometric; 1 µM): 118%

CNC(=O)c1cc(Oc2ccc(NC(=O)Nc3ccc(Cl)c(C(F)(F)F)c3)cc2)ccn1
inhibition (enzyme activity; inhibitor; 10 µM): 10%

CC(=O)Nc1c(C(C)=O)c(=O)n(C)c2nc(-c3ccc(Cl)cc3Cl)c(-c3ccc(Cl)cc3)cc12
remaining binding (cell-free assay; competition with immobilised ligand; 1 µM): 100%

CCN(CC)CCNC(=O)c1c(C)[nH]c(/C=C2\C(=O)Nc3ccc(F)cc32)c1C
inhibition (enzyme activity; inhibitor; 0.3 µM): 32%

O=c1c2ccccc2[nH]c(=S)n1CCN1CCC(=C(c2ccc(F)cc2)c2ccc(F)cc2)CC1
remaining activity (enzyme activity; inhibitor; 0.5 µM): 95.4%

CC(=O)c1c(NS(C)(=O)=O)c2cc(-c3ccc(Cl)cc3)c(-c3ccc(Cl)cc3Cl)nc2n(C)c1=O
remaining binding (cell-free assay; competition with immobilised ligand; 1 µM): 92%

Cc1cc(NC(=O)c2cccc3cc(-c4cccc5[nH]nc(N)c45)ccc23)ccc1F
activity vs control (enzyme activity; inhibitor; 0.1 µM): 111%
